Measurements taken from ChEMBL document CHEMBL5357066, “Development of Novel Membrane Disrupting Lipoguanidine Compounds Sensitizing Gram-Negative Bacteria to Antibiotics” (ACS Med Chem Lett, 2024).
Activity calls are given as the source filed them. The rule behind the calls is not given here.

Key:
Klebsiella pneumoniae [1] = experiment: Synergistic antibacterial activity against Klebsiella pneumoniae M6 assessed as reduction in rifampicin MIC at 8 to 32 microg/ml incubated for overnight by microbroth dilution checkerboard assay; assay type: functional, organism-based; conditions: dose 8-32 µg/ml
Outline: (§1)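 Broth microdilution in Tryptic Soy Broth, with rifampicin in a 2-fold dilution series combined with the second agent. Bacteria were grown overnight in TSB, back-diluted, then incubated with the compounds overnight at 37 °C. MIC was taken as the lowest concentration with no visible growth (<0.1 OD600).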

Pseudomonas aeruginosa [2] = experiment: Potentiation of doxycycline induced antibacterial activity against Pseudomonas aeruginosa NCTC 13437; assay type: functional, organism-based
Cell membrane [3] = experiment: Induction of outer membrane permeabilization in Klebsiella pneumoniae NCTC 13368 assessed as increase fluorescence intensity by measuring NPN uptake factor measured immediately for 2 hrs by fluorescence based analysis; assay type: subcellular
Outline: (§2)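 NPN outer-membrane uptake. Overnight TSB cultures (37 °C, 200 rpm) were subcultured 1:20 for 2 h to mid-log, washed, and resuspended in 5 mM HEPES with 5 mM glucose, pH 7.2. Cells were mixed with assay buffer containing 10 µM NPN, then with compound, polymyxin B (positive control) or buffer. Fluorescence (ex 350, em 420 nm) was monitored immediately for 2 h.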

Pseudomonas aeruginosa [4] = experiment: Potentiation of doxycycline induced antibacterial activity against Pseudomonas aeruginosa PAO1; assay type: functional, organism-based
Pseudomonas aeruginosa [5] = experiment: Synergistic antibacterial activity against Pseudomonas aeruginosa NCTC 13437 assessed as reduction in rifampicin MIC at 8 to 32 microg/ml incubated for overnight by microbroth dilution checkerboard assay; assay type: functional, organism-based; conditions: dose 8-32 µg/ml; outline: as §1
Cell membrane [6] = experiment: Induction of outer membrane permeabilization in Pseudomonas aeruginosa NCTC 13437 assessed as increase fluorescence intensity by measuring NPN uptake factor measured immediately for 2 hrs by fluorescence based analysis; assay type: subcellular; outline: as §2
Klebsiella pneumoniae [7] = experiment: Synergistic antibacterial activity against Klebsiella pneumoniae NCTC 13368 assessed as reduction in rifampicin MIC at 8 to 64 microg/ml incubated for overnight by microbroth dilution checkerboard assay; assay type: functional, organism-based; conditions: dose 8-64 µg/ml
Outline: (§3)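 Checkerboard microdilution under MIC conditions (TSB, overnight, 37 °C). Two-fold series of each agent were combined on one plate before bacteria were added, and single-agent MICs were measured on the same plate. FIC = sum of combination MIC/alone MIC for each agent, taken from the most synergistic well. Three independent repeats, mean ± SD. ≤0.5 was taken as strong synergy and 0.5–<1 as weak.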

Cell membrane [8] = experiment: Induction of outer membrane permeabilization in Escherichia coli NCTC 12923 assessed as increase fluorescence intensity by measuring NPN uptake factor measured immediately for 2 hrs by fluorescence based analysis; assay type: subcellular; outline: as §2
Cell membrane [9] = experiment: Induction of outer membrane permeabilization in Acinetobacter baumannii ATCC 17978 assessed as increase fluorescence intensity by measuring NPN uptake factor measured immediately for 2 hrs by fluorescence based analysis; assay type: subcellular; outline: as §2
[10] = Toxicity in Galleria mellonella larvae assessed as reduction in animal survival at 10 to 50 mg/kg measured for 120 hrs; assay type: organism-based; conditions: in vivo, dose 10-50 mg/kg
Outline: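 Wax moth larvae, assumed 300 mg mean weight with 50 µL haemolymph, 10 per group. Each was injected via the front proleg with 10 µL of compound at 50, 20 or 10 mg/kg, or PBS only. Larvae were held at 37 °C for 5 days and scored live/dead every 24 h; dead meant no response to physical stimuli.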

Klebsiella pneumoniae [11] = experiment: Potentiation of doxycycline induced antibacterial activity against Klebsiella pneumoniae NCTC 13368; assay type: functional, organism-based
Acinetobacter baumannii [12] = experiment: Synergistic antibacterial activity against Acinetobacter baumannii AYE assessed as reduction in rifampicin MIC at 32 microg/ml incubated for overnight by microbroth dilution checkerboard assay; assay type: functional, organism-based; conditions: dose 32.0 µg/ml; outline: as §3
Escherichia coli = experiment: Synergistic antibacterial activity against Escherichia coli NCTC 12923 assessed as reduction in rifampicin MIC at 32 microg/ml incubated for overnight by microbroth dilution checkerboard assay; assay type: functional, organism-based; conditions: dose 32.0 µg/ml; outline: as §3
Pseudomonas aeruginosa [13] = experiment: Synergistic antibacterial activity against Pseudomonas aeruginosa PAO1 assessed as reduction in rifampicin MIC at 8 to 32 microg/ml incubated for overnight by microbroth dilution checkerboard assay; assay type: functional, organism-based; conditions: dose 8-32 µg/ml; outline: as §1
Klebsiella pneumoniae [14] = experiment: Synergistic antibacterial activity against Klebsiella pneumoniae NCTC 13368 assessed as fractional inhibitory concentration index incubated for overnight in presence of rifampicin by microbroth dilution checker board assay; assay type: functional; outline: as §3
Klebsiella pneumoniae [15] = experiment: Potentiation of doxycycline induced antibacterial activity against Klebsiella pneumoniae M6; assay type: functional, organism-based
Cell membrane [16] = experiment: Induction of outer membrane permeabilization in Pseudomonas aeruginosa PAO1 assessed as increase fluorescence intensity by measuring NPN uptake factor measured immediately for 2 hrs by fluorescence based analysis; assay type: subcellular; outline: as §2
Pseudomonas aeruginosa [17] = experiment: Synergistic antibacterial activity against Pseudomonas aeruginosa NCTC 13437 assessed as fractional inhibitory concentration index incubated for overnight in presence of rifampicin by microbroth dilution checker board assay; assay type: functional
Outline: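 Checkerboard microdilution in Tryptic Soy Broth, run like the MIC assay. Overnight TSB cultures were back-diluted to OD 0.01 and added 1:1 to the combined two-fold series of both agents, then incubated overnight at 37 °C. Growth/no-growth was called at <0.1 OD600. MICs alone were read on the same plates. FIC index came from the most synergistic well; three independent repeats, mean ± SD.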

Acinetobacter baumannii [18] = experiment: Synergistic antibacterial activity against Acinetobacter baumannii ATCC 17978 assessed as reduction in rifampicin MIC at 32 microg/ml incubated for overnight by microbroth dilution checkerboard assay; assay type: functional, organism-based; conditions: dose 32.0 µg/ml; outline: as §3

CCCCCCCCCCNC(=N)NCCCCN
Activity (Klebsiella pneumoniae [1]): Active | Activity (Pseudomonas aeruginosa [2]): Active | Activity (Cell membrane [3]): > 1 | Activity (Pseudomonas aeruginosa [4]): Active | Activity (Pseudomonas aeruginosa [5]): Active | Activity (Cell membrane [6]): > 1 | Activity (Klebsiella pneumoniae [7]): Active | Activity (Cell membrane [8]): > 1 | Activity (Cell membrane [9]): > 1 | Activity [10]: Non-Toxic | Activity (Klebsiella pneumoniae [11]): Active | Activity (Acinetobacter baumannii [12]): Active | Activity (Escherichia coli): Active | Activity (Pseudomonas aeruginosa [13]): Active | fractional inhibitory concentration index (FICI) (Klebsiella pneumoniae [14]): 0.1 | Activity (Klebsiella pneumoniae [15]): Active | Activity (Cell membrane [16]): > 1 | fractional inhibitory concentration index (FICI) (Pseudomonas aeruginosa [17]): 0.15 | Activity (Acinetobacter baumannii [18]): Active
